# Compound activity from PubChem BioAssay.
# MEKK2wt PB1 HTS – raises or lowers MEK5 binding to wildtype human MEKK2 PB1 domain; bead flow cytometry, Alexa488-MEK5 binding to MEKK2 WT; actives lie on both sides; Q9Y2U5; actives 1.1% (n = 290,000); binding response (% of control), % at 10 µM; in the data active means binding response below about 67% or above about 130%; inconclusive means no clear call, values can overlap the other calls; inactive means in between
# Apaf-1 inh – blocks human Apaf-1 apoptosome activity | O14727 | reconstituted apoptosome caspase-3 activity, DEVD-Rh110 fluorescence | inhibition, % at 20 µM | actives 0.71% (n = 330,000) | AID 489030; active means inhibition of at least 40% at 20 µM
#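 System: reconstituted apoptosome with Apaf-1, cytochrome c, caspase-9, procaspase-3, dATP; Signal: Rh110 fluorescence intensity; Schedule: 30 min compound preincubation, 50 min activation, room temperature; Reagent: cytochrome c trigger plus (Z-DEVD)2-Rh110 caspase-3 substrate.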
# UCH37 DUB inh – inhibitors of human deubiquitinating enzyme UCH37; Q9Y5K5; purified proteasome/UCH37, Ub-AMC cleavage fluorescence; inhibition, % (concentration not given with the values); actives 0.33% (n = 330,000);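 active means mean inhibition over replicate wells above about 20%, limit read from the data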
#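 Schedule: 30 min plus 25 min, room temperature / Material: human UCH37 within purified proteasomes / Technique: AMC fluorescence intensity at 355/460 nm / Buffer or medium: pH 7.4 Tris-HCl (50 mM) with ovalbumin, ATP-MgCl2, DTT / Controls: wells without proteasome as full block, compound-free enzyme plus substrate as uninhibited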
# UBC13 polyUb – blocks human UBC13 polyubiquitin chain formation | TR-FRET | inhibition, % at 20 µM | P61088 | actives 0.47% (n = 330,000) | AID 485273; in the data active means inhibition above about 45%, passing the limit was not always enough; inconclusive means no clear call, values can overlap the other calls
# MEKK3 PB1 HTS – MEKK3-MEK5 PB1 interaction, increase or decrease | actives 1.4% (n = 290,000) | Q99759 | bead-based flow cytometry, Alexa488-MEK5 binding to MEKK3; actives lie on both sides; 0 = blocked by unlabeled MEK5, 100 = vehicle | binding response (% of control), % at 10 µM;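 active means binding response more than 3 SD above or below the average of its plate-row segment, actives on both sides; inconclusive means wells at one plate position flagged as instrument error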;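 further: Alexa488 bead fluorescence after subtracting the streptavidin-only scavenger bead signal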
# Target sequence (Q99759 whole entry, looked up): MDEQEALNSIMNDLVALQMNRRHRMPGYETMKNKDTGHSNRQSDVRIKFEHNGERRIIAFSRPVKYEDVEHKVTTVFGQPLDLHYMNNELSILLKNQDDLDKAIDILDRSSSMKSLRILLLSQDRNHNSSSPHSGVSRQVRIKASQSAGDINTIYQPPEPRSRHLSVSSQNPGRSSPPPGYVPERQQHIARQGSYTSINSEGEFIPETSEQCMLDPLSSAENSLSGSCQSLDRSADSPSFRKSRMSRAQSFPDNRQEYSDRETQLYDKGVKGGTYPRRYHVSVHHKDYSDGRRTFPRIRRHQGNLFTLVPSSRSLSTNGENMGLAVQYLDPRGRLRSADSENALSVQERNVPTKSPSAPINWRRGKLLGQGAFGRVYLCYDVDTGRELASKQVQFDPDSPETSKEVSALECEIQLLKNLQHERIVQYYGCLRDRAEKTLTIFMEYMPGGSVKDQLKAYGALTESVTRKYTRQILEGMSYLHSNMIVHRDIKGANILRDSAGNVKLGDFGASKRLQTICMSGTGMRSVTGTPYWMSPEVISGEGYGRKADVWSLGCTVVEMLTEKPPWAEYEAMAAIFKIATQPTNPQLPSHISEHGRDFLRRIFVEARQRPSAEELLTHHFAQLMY
# MEKK2mut PB1 HTS – signal of MEK5 binding to mutant human MEKK2 PB1 domain | bead flow cytometry, Alexa488-MEK5 binding to MEKK2 mutant | percent response, % at 10 µM | AID 1530 | actives 0.35% (n = 290,000); in the data active means percent response above about 24%, passing the limit was not always enough
# MEKK2wt confirm – raises or lowers MEK5 binding to wildtype human MEKK2, retest; shares compounds with MEKK3 PB1 HTS; bead flow cytometry, Alexa488-MEK5 binding to MEKK2 WT; actives lie on both sides; binding response (% of control), % at 10 µM; actives 2.4% (n = 5,900); AID 1892; in the data active means binding response below about 16% or above about 210%; inactive means in between
# MEKK2mut confirm – signal of MEK5 binding to mutant human MEKK2, retest | shares compounds with MEKK3 PB1 HTS | bead flow cytometry, Alexa488-MEK5 binding to MEKK2 mutant | percent response, % at 10 µM | actives 2% (n = 5,900); in the data active means percent response mostly above about 71%, no sharp cut-off; inactive means mostly below about 38%;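 further: higher means compound restores mutant binding toward wildtype level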
# MEKK3-MEK5 inh – confirmation of inhibitors of MEK5 binding to human MEKK3. shares compounds with MEKK3 PB1 HTS. bead flow cytometry, Alexa488-MEK5 binding to MEKK3; stronger effect = lower value. binding response (% of control), % at 10 µM. actives 1.8% (n = 5,900). AID 1894;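 active means binding response below 72% of control, or above a set upper limit, though filed actives all read lower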
# Numbers stand for hits; – = inactive; ? = inconclusive; · = not tested or not shown; [ ] = dose if it differs, or a comment. An excerpt weighted towards active compounds, which were near 3% of everything screened.
SMILES,MEKK2wt PB1 HTS,Apaf-1 inh,UCH37 DUB inh,UBC13 polyUb,MEKK3 PB1 HTS,MEKK2mut PB1 HTS,MEKK2wt confirm,MEKK2mut confirm,MEKK3-MEK5 inh
CCN1/C(=C/C=C/C=C/c2sc3ccccc3[n+]2CC)Sc2ccccc21,15[inhibitor],80,·,?,18[inhibitor],–,–,–,26
COc1ccc(C(=O)OCC2CC(c3ccccc3)=NO2)cc1OC (centres undefined),–,–,–,–,–,–,·,·,·
Cc1cccc(NC(=O)CCC(=O)OCC(=O)c2ccc(Oc3ccc([N+](=O)[O-])cc3)cc2)c1,–,–,–,–,68[inhibitor],–,–,–,–
CCN1CCN(c2cc(C)c3cc(NC(=O)CCC(=O)N4CCN(c5ccccc5OC)CC4)ccc3n2)CC1,–,–,–,–,–,–,·,·,·
CC(=O)Nc1ccc(NC(=O)C(C)Sc2nnc(-c3ccc4c(c3)OCO4)o2)cc1 (centres undefined),·,–,–,–,·,·,·,·,·
CN1CCN(CCCNC(=O)c2cc3c(-c4ccc(Cl)cc4)nn(C)c3s2)CC1,180,43,–,46,–,–,–,–,–
COc1cc(OC)cc(C(=O)N2CCC(C(=O)Nc3ccc4c(c3)OCCO4)CC2)c1,–,–,–,–,146,–,–,–,–
Cc1nc(COC(=O)c2ccc(CO)cc2)cs1,0.0[inhibitor],–,–,–,0.0[inhibitor],–,–,–,–
Cc1ccc(C(=O)NC2CCS(=O)(=O)C2)cc1S(=O)(=O)N1CCCCC1 (centres undefined),–,–,–,–,–,–,·,·,·
Cc1ccc(NC(=O)/C(C#N)=C/c2ccc(C)s2)c(C)c1,39[inhibitor],–,–,–,–,–,–,–,–
O=C(NC1CCN(Cc2ccccc2)CC1)C1CCN(c2nnc(-n3cccc3)s2)CC1,203,–,–,–,–,50,–,–,–
Cc1cc(C)nc(SCc2cc(=O)c(OC(=O)c3ccc(Br)o3)co2)n1,–,–,–,–,128,–,–,–,–
CC(=O)Nc1ccc(NC(=O)C(C)Sc2n[nH]c(-c3ccc(C)cc3)n2)cc1 (centres undefined),·,–,–,–,·,·,·,·,·
C/C=C/c1ccc(OCCCCN(C)Cc2ccccc2)c(OC)c1,139,–,–,–,–,–,–,–,–
COc1ccccc1C1CCN(Cc2ccc3ccccc3c2)CC1,138,–,–,–,–,36,–,–,–
C=CCc1cccc2cc(C(=O)Nc3ccc(CC(=O)O)cc3)c(=O)oc12,–,–,–,–,139,–,–,–,–
CCOc1ccc(C2C(C(=O)c3ccc(C)o3)=C(O)C(=O)N2c2nc(C)c(C(=O)OC)s2)cc1 (centres undefined),–,–,–,–,–,–,·,·,·
COc1ccc(/C=N/NC2=NS(=O)(=O)c3ccccc32)cc1OC,–,–,·,–,–,–,·,·,·
CC(C)[C@H](NC(N)=O)C(=O)Nc1cccc([N+](=O)[O-])c1,–,–,–,–,143.0,–,–,–,–
O=C(NN1C(=O)c2ccccc2C1=O)c1ccncc1,–,–,–,–,–,–,·,·,·
Clc1ccc(C2=NCCN2)cc1,–,–,–,–,–,–,·,·,·
COC(=O)CN=Cc1c(O)n(-c2ccc(Cl)cn2)c(=O)c2ccccc12,–,–,–,–,–,–,·,·,·
COC(=O)[C@@]1(C)[C@H]2C(=O)N(C)C(=O)[C@H]2[C@H]2CN=C(SCc3ccccc3)N21,·,–,–,·,·,·,·,·,·
COc1ccc2nc(NC(=O)CNS(=O)(=O)c3cccs3)sc2c1,–,–,–,–,–,–,·,·,·
COc1ccc(S(=O)(=O)N(C)CC(=O)N2CCN(C)CC2)cc1C,–,–,–,–,–,–,·,·,·
SMILES,MEKK2wt PB1 HTS,Apaf-1 inh,UCH37 DUB inh,UBC13 polyUb,MEKK3 PB1 HTS,MEKK2mut PB1 HTS,MEKK2wt confirm,MEKK2mut confirm,MEKK3-MEK5 inh
Cc1[nH]c2ccccc2c1N=Nc1cccc(C(=O)O)c1,–,–,–,–,68.0[inhibitor],–,–,–,–
N#CC(C#N)=C1C=C2C=C(N3CCCCCC3)CCC2CC1 (centres undefined),–,·,–,·,–,–,·,·,·
Cc1cc(C)nc(NNC(=O)c2ccccc2O)n1,–,–,–,–,129,–,–,–,–
Oc1ccc(N=Nc2ccccc2C(F)(F)F)c2cccnc12,–,–,–,–,–,–,·,·,·
Cc1csc2c(NCCCN3CCOCC3)ncnc12,–,–,–,–,137.0,–,–,–,–
O=C(COC(=O)CNC(=O)c1ccc(Cl)cc1Cl)NC1CC1,·,–,–,–,·,·,·,·,·
Cc1cccc(C)c1Nc1nnc(SCc2nc3ccccc3c(=O)[nH]2)s1,–,–,–,–,–,–,·,·,·
O=C(CCc1nnc(CCCCc2ccccc2)o1)NCCCc1cccnc1,9.0[inhibitor],–,–,–,–,–,–,–,–
COc1ccc(NC(=O)Cc2c(F)cccc2Cl)c(OC)c1,3.0[inhibitor],–,–,–,1.0[inhibitor],–,–,–,–
COc1ccc(/C=C(/NC(=O)c2ccco2)C(=O)N2CCCC2=O)cc1,59[inhibitor],–,–,–,64[inhibitor],–,–,–,–
COc1ccc(CC(=O)Nc2ccccc2C(=O)N2CCOCC2)cc1,–,–,–,–,–,–,·,·,·
CCOC(=O)N1CCN(C(=O)c2ccc(C)c(S(=O)(=O)Nc3ccccc3)c2)CC1,–,–,–,–,–,–,·,·,·
O=C1NC[C@H](c2ccccc2)N(CCc2cccc(F)c2)C1=O,–,–,–,–,79[inhibitor],–,–,–,–
C=CCn1c(=O)c2c3c(sc2n2c(Nc4ccc(OC)cc4)nnc12)CCCC3,–,–,–,–,–,–,·,·,·
N/C(Cc1ccc([N+](=O)[O-])cc1)=N\OC(=O)Cc1ccc(Cl)cc1,–,–,·,–,71[inhibitor],–,–,–,–
Cc1csc(NC(=O)CCn2c(=O)sc3ccccc32)n1,–,–,–,–,70[inhibitor],–,–,–,–
CCOC(=O)C1CCN(C(=O)C2CCN(c3nnc(-n4cccc4)s3)CC2)CC1,–,–,–,–,–,–,·,·,·
C[C@H](NS(=O)(=O)c1ccc(Cl)c(Cl)c1)C(=O)OCc1cc(=O)n2cc(Br)ccc2n1,–,–,–,–,131,–,–,–,–
O=C(NCCCN1CCCC1)c1cc2c(Cl)nc3ccccc3c2s1,142,–,–,–,–,–,–,–,–
COc1cccc(CN(C)C(=O)c2ccc(OCC(=O)Nc3cccc(C(F)(F)F)c3)c(OC)c2)c1,·,–,–,–,·,·,·,·,·
